In brackets after ≈: the same amount, converted by molar mass.
Key:
[1] = molecular target: T1, Prostaglandin G/H synthase 1 (Ovis aries, UniProt P05979); assay: Inhibition of ovine COX1 by colorimetric assay
T1 sequence (P05979 whole entry): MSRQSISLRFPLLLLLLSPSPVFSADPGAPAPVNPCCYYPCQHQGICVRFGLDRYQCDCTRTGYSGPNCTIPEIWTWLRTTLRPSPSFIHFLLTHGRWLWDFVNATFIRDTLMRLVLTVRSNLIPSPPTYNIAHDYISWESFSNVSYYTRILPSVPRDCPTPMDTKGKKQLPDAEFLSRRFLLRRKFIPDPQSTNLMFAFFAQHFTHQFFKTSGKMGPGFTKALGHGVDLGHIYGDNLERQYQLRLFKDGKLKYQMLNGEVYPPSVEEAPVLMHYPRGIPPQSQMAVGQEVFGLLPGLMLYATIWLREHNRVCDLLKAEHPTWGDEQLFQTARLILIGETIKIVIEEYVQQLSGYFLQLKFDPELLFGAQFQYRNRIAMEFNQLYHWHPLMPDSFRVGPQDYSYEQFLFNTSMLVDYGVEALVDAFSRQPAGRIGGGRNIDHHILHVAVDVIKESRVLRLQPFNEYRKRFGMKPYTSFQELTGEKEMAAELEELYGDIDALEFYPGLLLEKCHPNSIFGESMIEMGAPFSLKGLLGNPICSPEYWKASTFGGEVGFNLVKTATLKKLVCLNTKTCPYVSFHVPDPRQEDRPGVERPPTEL
Summary of the method: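 Ovine COX-1, colorimetric inhibitor screening kit. Enzyme preincubated 5 min at 25 °C with compound. Arachidonic acid (final 1.1 mM) and TMPD then added, 5 min at 25 °C. Inhibition % = [1−(A1−A2)/A0]×100, blank without TMPD. IC50 from calibration curve over several concentrations. Triplicate experiments, mean reported.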

[2] = test system: Radical scavenging activity; assay: Antioxidant activity assessed as DPPH radical scavenging activity after 30 mins by microplate reader assay; format: functional
Summary of the method: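 Mixed 1 min, then kept at room temperature ([…]) for 30 min. Absorbance read at 515 nm. Scavenging % corrected for a no-DPPH blank. IC50 taken from a calibration curve. Triplicate experiments, mean reported.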

[3] = Antioxidant activity assessed as superoxide radical scavenging activity after 20 mins by NBT reduction assay; format: functional
Summary of the method: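 Superoxide made by xanthine/xanthine oxidase and detected by NBT reduction. Xanthine oxidase (0.8 U/ml stock) added, then 37 °C for 20 min. Stopped with 1 M HCl and read at 560 nm. Blank lacks enzyme. IC50 from a calibration curve. Triplicate experiments, mean.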

SMILES | IC50 [1] [µM] | IC50 [2] [µg/mL] | IC50 [3] [µg/mL]
O=C(/C=C/C=C/c1ccc(O)cc1)/C=C/c1ccc(O)cc1 | 19.8 | > 100 | > 100
COc1ccc(CCc2ccccc2O)cc1OC | > 387 | > 100 | > 100
Oc1cc(O)cc(CCc2ccccc2O)c1 | > 434 | > 100 | > 100
COc1c(O)cc(CCc2ccccc2)cc1O | > 409 | 37.5 (≈ 154 µM) | > 100
COc1c(O)cccc1CCc1cc(O)cc(O)c1 | > 384 | 46.7 (≈ 179 µM) | > 100
Oc1cc(O)c2c(c1)CCc1ccccc1O2 | > 438 | > 100 | > 100
COc1cc(O)cc2c1Oc1ccccc1CC2 | > 413 | 40.6 (≈ 168 µM) | > 100
COc1cc(CCc2ccccc2O)cc(OC)c1O | > 365 | 28.8 (≈ 105 µM) | 56.3 (≈ 205 µM)
COc1cc(/C=C/C=C/C(=O)CCc2ccc(O)cc2)ccc1O | > 308 | 40 (≈ 123 µM) | 38.8 (≈ 120 µM)
O=C(/C=C/C=C/c1ccc(O)cc1)CCc1ccc(O)cc1 | > 340 | > 100 | 44.1 (≈ 150 µM)
COc1cc2c(ccc3cc(O)cc(OC)c32)cc1O | 11.1 | 31.4 (≈ 116 µM) | 39.6 (≈ 147 µM)
COc1cc(CC[C@@H](O)C[C@H](O)CCc2ccc(O)c(OC)c2)ccc1O | > 266 | 12.3 (≈ 32.7 µM) | 48.7 (≈ 129 µM)
Oc1ccc(CC[C@@H](O)C[C@H](O)CCc2ccc(O)cc2)cc1 [(+)-HANNOKINOL] | > 316 | > 100 | > 100
O=c1cc(-c2ccc(O)cc2)oc2cc(O)cc(O)c12 [APIGENIN] | > 370 | > 100 | > 100
O=C1O[C@H]([C@@H](O)CO)C(O)=C1O [ASCORBIC ACID] |  | 19.2 (≈ 109 µM) | 16.7 (≈ 94.8 µM)
COc1cc(O)cc(CCc2cccc(O)c2)c1 [BATATASIN III] | > 409 | > 100 | > 100
COc1cc(O)cc(CCc2ccccc2O)c1 [BATATASIN IV] | > 409 | > 100 | > 100
Oc1cc(O)c2c(c1)OC(c1ccc(O)c(O)c1)C(O)C2 (stereo not given) [CATECHIN] |  | 13.5 (≈ 46.5 µM) | 13.7 (≈ 47.2 µM)
COc1cc(O)cc2c1-c1c(O)cccc1CC2 [HIRCINOL] | > 413 | 63.8 (≈ 263 µM) | 62.4 (≈ 258 µM)
COc1cc(O)c2c(c1)CCc1cc(O)ccc1-2 [LUSIANTHRIDIN] | > 413 | 43 (≈ 177 µM) | 51.5 (≈ 213 µM)
COc1cc(CCc2cc(O)cc(O)c2)ccc1O [TRISTIN] |  | 35.2 (≈ 135 µM) | 51.6 (≈ 198 µM)
